Columns and labels:
[1] = system: Rhizoctonia solani; assay: Antifungal activity against Rhizoctonia solani infected compound pre-treated rice seedlings through submerged application assessed as concentration required to prevent rice sheath blight disease development measured per 10 acres after 7 days under greenhouse condition; format: functional
[2] = system: Pyricularia oryzae; assay: Fungicidal activity against Magnaporthe oryzae assessed as inhibition of mycelial growth after 24 to 48 hr by agar dilution method; format: functional, organism-based
In short: (§1)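 Agar dilution on potato dextrose agar. Test compounds were serially diluted in DMSO containing 10% Tween 20, and 0.1 mL of each dilution went into a petri dish with 10 mL of agar medium, which was then solidified. IC50 was taken as the concentration giving 50% inhibition.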

[3] = system: Rhizoctonia solani; assay: Fungicidal activity against Rhizoctonia solani assessed as inhibition of mycelial growth after 24 to 48 hr by agar dilution method; format: functional, organism-based; in short: as §1
[4] = system: Pyricularia oryzae; assay: Antifungal activity against Magnaporthe oryzae infected compound pre-treated rice seedlings through submerged application assessed as concentration required to prevent rice blast disease development measured per 10 acres after 7 days under greenhouse condition; format: functional

Row | Structure (SMILES) | Activity [1] | IC50 [2] | IC50 [3] | Activity [4]
1 | C[Si](C)(C)C[C@](O)(Cn1cncn1)c1ccc(F)cc1 | 25 g | 0.95 ppm | 0.016 ppm | 100 g
2 | C[Si](C)(C)CC(O)(Cn1cncn1)c1ccc(F)cc1 (racemic) [SIMECONAZOLE] | 25 g | 1.25 ppm | 0.042 ppm | 100 g
3 | C[Si](C)(C)C[C@@](O)(Cn1cncn1)c1ccc(F)cc1 | >100 g | 33.5 ppm | 0.54 ppm | >100 g
